Experimental data published in ChEMBL document CHEMBL4689842, “EUbOPEN Chemogenomics Library wave 1” (2021).

System: U2OS
Assay: Multiplex assay against U2OS
Assay type: toxicity, cell-based
Conditions: human
Summary of the method: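 On a CQ1 microscope at 37°C and 5% CO2, live cells were imaged after compound addition. They had been stained at seeding with Hoechst33342, BioTracker Green Microtubule Cytoskeleton Dye, MitoTracker Red and Annexin V Alexa Fluor 680. CellPathfinder machine-learning gating assigned cells to Hoechst high-intensity objects or normal cells, normal cells to healthy, pyknosed or fragmented nuclei, and pyknosed cells to mitotic or apoptotic. Tubulin, mitochondrial-mass and membrane-permeability phenotypes are per cents of healthy-nucleus cells.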

[1] = 12 h, 1 µM, compound concentration 1 uM, replicate 1
[2] = 12 h, 1 µM, compound concentration 1 uM, replicate 2
[3] = 12 h, 10 µM, compound concentration 10 uM, replicate 1
[4] = 12 h, 10 µM, compound concentration 10 uM, replicate 2
[5] = 24 h, 1 µM, compound concentration 1 uM, replicate 1
[6] = 24 h, 1 µM, compound concentration 1 uM, replicate 2
[7] = 24 h, 10 µM, compound concentration 10 uM, replicate 1
[8] = 24 h, 10 µM, compound concentration 10 uM, replicate 2
[9] = 48 h, 1 µM, compound concentration 1 uM, replicate 1
[10] = 48 h, 1 µM, compound concentration 1 uM, replicate 2
[11] = 48 h, 10 µM, compound concentration 10 uM, replicate 1
[12] = 48 h, 10 µM, compound concentration 10 uM, replicate 2

In the case of Cc1cccc(CN2CCN(C(c3ccccc3)c3ccc(Cl)cc3)CC2)c1.Cl.Cl (configuration not stated), the “Population Apoptotic (%)” value [1] is reported as 27%, the “Population Fragmented Nuclei (%)” value [1] is reported as 4% and the “Population Healthy Nuclei (%)” value [1] is reported as 87%. The “Population Hoechst High Intensity Objects (%)” value [1] was 6%, the “Population Membrane Permeable-Phenotype (%)” value [1] was 3% and the “Population Mitochondria Different-Phenotype (%)” value [1] was 6%. For the same molecule, the “Population Mitotic Cells (%)” value [1] was 72%, the “Population Normal (%)” value [1] was 93% and the “Population Pyknosed Nuclei (%)” value [1] was 7%. The “Population Tubulin-Different-Phenotype (%)” value [1] was 3%, the “Total Cell Count” value [1] was 182 and the “Population Apoptotic (%)” value [2] was 0%. The “Population Fragmented Nuclei (%)” value [2] was 16%, the “Population Healthy Nuclei (%)” value [2] was 79% and the “Population Hoechst High Intensity Objects (%)” value [2] was 8%. The “Population Membrane Permeable-Phenotype (%)” value [2] was 4%, the “Population Mitochondria Different-Phenotype (%)” value [2] was 26% and the “Population Mitotic Cells (%)” value [2] was 100%. For the same molecule, the “Population Normal (%)” value [2] was 91%, the “Population Pyknosed Nuclei (%)” value [2] was 3% and the “Population Tubulin-Different-Phenotype (%)” value [2] was 23%. For the same molecule, the “Total Cell Count” value [2] was 48, the “Population Apoptotic (%)” value [3] was 54% and the “Population Fragmented Nuclei (%)” value [3] was 6%. For the same molecule, the “Population Healthy Nuclei (%)” value [3] was 76%, the “Population Hoechst High Intensity Objects (%)” value [3] was 5% and the “Population Membrane Permeable-Phenotype (%)” value [3] was 4%. For the same molecule, the “Population Mitochondria Different-Phenotype (%)” value [3] was 73%, the “Population Mitotic Cells (%)” value [3] was 45% and the “Population Normal (%)” value [3] was 94%. The “Population Pyknosed Nuclei (%)” value [3] was 16%, the “Population Tubulin-Different-Phenotype (%)” value [3] was 78% and the “Total Cell Count” value [3] was 149. For the same molecule, the “Population Apoptotic (%)” value [4] was 50%, the “Population Fragmented Nuclei (%)” value [4] was 14% and the “Population Healthy Nuclei (%)” value [4] was 72%. The “Population Hoechst High Intensity Objects (%)” value [4] was 6%, the “Population Membrane Permeable-Phenotype (%)” value [4] was 6% and the “Population Mitochondria Different-Phenotype (%)” value [4] was 61%. For the same molecule, the “Population Mitotic Cells (%)” value [4] was 50%, the “Population Normal (%)” value [4] was 93% and the “Population Pyknosed Nuclei (%)” value [4] was 13%. The “Population Tubulin-Different-Phenotype (%)” value [4] was 47%, the “Total Cell Count” value [4] was 58 and the “Population Apoptotic (%)” value [5] was 45%. The “Population Fragmented Nuclei (%)” value [5] was 7%, the “Population Healthy Nuclei (%)” value [5] was 86% and the “Population Hoechst High Intensity Objects (%)” value [5] was 5%. For the same molecule, the “Population Membrane Permeable-Phenotype (%)” value [5] was 2%, the “Population Mitochondria Different-Phenotype (%)” value [5] was 8% and the “Population Mitotic Cells (%)” value [5] was 54%. For the same molecule, the “Population Normal (%)” value [5] was 94%, the “Population Pyknosed Nuclei (%)” value [5] was 6% and the “Population Tubulin-Different-Phenotype (%)” value [5] was 2%. For the same molecule, the “Total Cell Count” value [5] was 176, the “Population Apoptotic (%)” value [6] was 80% and the “Population Fragmented Nuclei (%)” value [6] was 18%. The “Population Healthy Nuclei (%)” value [6] was 73%, the “Population Hoechst High Intensity Objects (%)” value [6] was 10% and the “Population Membrane Permeable-Phenotype (%)” value [6] was 11%. For the same molecule, the “Population Mitochondria Different-Phenotype (%)” value [6] was 13%, the “Population Mitotic Cells (%)” value [6] was 20% and the “Population Normal (%)” value [6] was 89%. For the same molecule, the “Population Pyknosed Nuclei (%)” value [6] was 8%, the “Population Tubulin-Different-Phenotype (%)” value [6] was 22% and the “Total Cell Count” value [6] was 47. The “Population Apoptotic (%)” value [7] was 42%, the “Population Fragmented Nuclei (%)” value [7] was 6% and the “Population Healthy Nuclei (%)” value [7] was 74%. For the same molecule, the “Population Hoechst High Intensity Objects (%)” value [7] was 7%, the “Population Membrane Permeable-Phenotype (%)” value [7] was 2% and the “Population Mitochondria Different-Phenotype (%)” value [7] was 65%. For the same molecule, the “Population Mitotic Cells (%)” value [7] was 57%, the “Population Normal (%)” value [7] was 92% and the “Population Pyknosed Nuclei (%)” value [7] was 19%. The “Population Tubulin-Different-Phenotype (%)” value [7] was 61%, the “Total Cell Count” value [7] was 181 and the “Population Apoptotic (%)” value [8] was 11%. For the same molecule, the “Population Fragmented Nuclei (%)” value [8] was 10%, the “Population Healthy Nuclei (%)” value [8] was 77% and the “Population Hoechst High Intensity Objects (%)” value [8] was 5%. For the same molecule, the “Population Membrane Permeable-Phenotype (%)” value [8] was 5%, the “Population Mitochondria Different-Phenotype (%)” value [8] was 63% and the “Population Mitotic Cells (%)” value [8] was 88%. For the same molecule, the “Population Normal (%)” value [8] was 94%, the “Population Pyknosed Nuclei (%)” value [8] was 12% and the “Population Tubulin-Different-Phenotype (%)” value [8] was 45%. For the same molecule, the “Total Cell Count” value [8] was 67, the “Population Apoptotic (%)” value [9] was 30% and the “Population Fragmented Nuclei (%)” value [9] was 5%. For the same molecule, the “Population Healthy Nuclei (%)” value [9] was 85%, the “Population Hoechst High Intensity Objects (%)” value [9] was 3% and the “Population Membrane Permeable-Phenotype (%)” value [9] was 1%. For the same molecule, the “Population Mitochondria Different-Phenotype (%)” value [9] was 11%, the “Population Mitotic Cells (%)” value [9] was 69% and the “Population Normal (%)” value [9] was 96%. The “Population Pyknosed Nuclei (%)” value [9] was 8%, the “Population Tubulin-Different-Phenotype (%)” value [9] was 5% and the “Total Cell Count” value [9] was 192. The “Population Apoptotic (%)” value [10] was 0%, the “Population Fragmented Nuclei (%)” value [10] was 9% and the “Population Healthy Nuclei (%)” value [10] was 84%. For the same molecule, the “Population Hoechst High Intensity Objects (%)” value [10] was 7%, the “Population Membrane Permeable-Phenotype (%)” value [10] was 5% and the “Population Mitochondria Different-Phenotype (%)” value [10] was 16%. For the same molecule, the “Population Mitotic Cells (%)” value [10] was 100%, the “Population Normal (%)” value [10] was 92% and the “Population Pyknosed Nuclei (%)” value [10] was 6%. For the same molecule, the “Population Tubulin-Different-Phenotype (%)” value [10] was 24%, the “Total Cell Count” value [10] was 45 and the “Population Apoptotic (%)” value [11] was 54%. For the same molecule, the “Population Fragmented Nuclei (%)” value [11] was 8%, the “Population Healthy Nuclei (%)” value [11] was 72% and the “Population Hoechst High Intensity Objects (%)” value [11] was 4%. For the same molecule, the “Population Membrane Permeable-Phenotype (%)” value [11] was 3%, the “Population Mitochondria Different-Phenotype (%)” value [11] was 42% and the “Population Mitotic Cells (%)” value [11] was 45%. The “Population Normal (%)” value [11] was 95%, the “Population Pyknosed Nuclei (%)” value [11] was 18% and the “Population Tubulin-Different-Phenotype (%)” value [11] was 44%. The “Total Cell Count” value [11] was 299, the “Population Apoptotic (%)” value [12] was 25% and the “Population Fragmented Nuclei (%)” value [12] was 12%. The “Population Healthy Nuclei (%)” value [12] was 71%, the “Population Hoechst High Intensity Objects (%)” value [12] was 5% and the “Population Membrane Permeable-Phenotype (%)” value [12] was 7%. For the same molecule, the “Population Mitochondria Different-Phenotype (%)” value [12] was 30%, the “Population Mitotic Cells (%)” value [12] was 75% and the “Population Normal (%)” value [12] was 94%. For the same molecule, the “Population Pyknosed Nuclei (%)” value [12] was 16%, the “Population Tubulin-Different-Phenotype (%)” value [12] was 18% and the “Total Cell Count” value [12] was 95.
